Columns and labels:
MS2 coat protein [1] = assay: apparent Kd, MS2 coat protein; higher = weaker binding; RNA-MaP array; tryptophan 2.4 mM where present
Outline: (§1)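 The apparent Kd is reported as the median of filtered per-cluster binding-curve fits. To get these curves, designs transcribed by stalled E. coli RNA polymerase on Illumina sequencing-chip clusters were titrated with SNAP-549-labelled MS2 coat protein from 0.7 or 1.5 nM, doubling to 3 µM. Titrations were run without and then with constant ligand in 100 mM Tris-HCl pH 7.5, 80 mM KCl, 4 mM MgCl2, BSA, DTT, yeast tRNA and Tween-20, and green signal was normalised to red-channel RNA signal and control-cluster median Fmax.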

MS2 coat protein [2] = assay: apparent Kd, MS2 coat protein; higher = weaker binding; RNA-MaP array; theophylline 2 mM where present
Outline: as §1

[3] = designed as: ON switch for tryptophan, no ligand
[4] = ligand present: tryptophan, designed as: ON switch for tryptophan
[5] = designed as: OFF switch for tryptophan, no ligand
[6] = ligand present: tryptophan, designed as: OFF switch for tryptophan
[7] = designed as: ON switch for theophylline, no ligand
[8] = ligand present: theophylline, designed as: ON switch for theophylline

Sequence | apparent Kd (MS2 coat protein [1]; [3]) [nM] | apparent Kd (MS2 coat protein [1]; [4]) [nM] | apparent Kd (MS2 coat protein [1]; [5]) [nM] | apparent Kd (MS2 coat protein [1]; [6]) [nM] | also measured
AAUAAUAGGUGAUCCUGACGAGUGGCAUAACGAGGACCGGUACGGCCGCCACUCGAACAUGAGGAUCACCCAUGUAGCCACUCGA | 312 | 393 | – | – | –
UUAGUAACGACGGCCGCCACUGGAUAUGAACAUGAGGAUCACCCAUGUAGAGAUCCUAGAAUAAACAGGACCGGGUCUGAUAAUA | – | – | 17.2 | 53.4 | –
CAUAUAUAAGCGGCCGCCACUUACUCAUGAGGUAACAACAUGAGGAUCACCCAUGUUUGAGGAUCAAGGACCGGGCUUAUAUAUG | 28.3 | 18.3 | – | – | –
CGCCACAUGAGGAUCACCCAUGUCUUGGCGCGAGGACCGGUACGGCCGCCACUCGCGUUUCAGUGAGCGCAUGCGUCCUUGGUAU | – | – | 18.3 | 26.1 | –
GGAUCAGGAUCGGCCGCCACUGAUAGUGAUCCAACGACAUGAGGAUCACCCAUGUACAUUUUAAUCAGGACCGGGAUCAAGUUCC | – | – | 129 | 209 | –
AAUGUAUGGCACAUGAGGAUCACCCAUGUGCGAGGACCGGUACGGCCGCCACUCGGUCGUGGGUUCUUAUUACUAUACAUUAAUG | – | – | 10.7 | 12.3 | –
GCAUCCUAGUCGGCCGCCACUGCACGAUCAGUGGCAGAUCGUCAACAUGAGGAUCACCCAUGUAGCAGGACCGGGACUAGGAUGC | 17.6 | 24.6 | – | – | –
UUUAUUAUUGACUCGUUAUUGUUUUUGGAUCGAGGACCGGUACGGCCGCCACUCGUGAUAUACAUGAGGAUCACCCAUGUUAGCA | 14.9 | 12.8 | – | – | –
UAUAUAUAUCACGAACUGUGGUGUAUGUCUCGAGGACCGGUACGGCCGCCACUCGCGCGGCCUCACAUGAGGAUCACCCAUGUCC | – | – | 89.2 | 113 | –
GAGUAGUAGACGGCCGCCACUAAACAUGAGGAUCACCCAUGUAGUGAUCCGUUACCUAGCGUAGAUAGGACCGGGUCAGAUAGUA | – | – | 26 | 29.2 | –
CUAUAAGUACCGGUCCUCAGAUCCUCAUGACGAGGACCGGUACGGCCGCCACUCGAAACAUGAGGAUCACCCAUGUAAUAAUACC | – | – | 35.5 | 19.9 | –
GCAUCCUAGUCGGCCGCCACUGCAACAUGAGGAUCACCCAUGUCUGUAUGUGAUCCAUGCAGUAGCAGGACCGGGACUAGGAUGC | 501 | 130 | – | – | –
UCGUUUUAGUCGGCCGCCACUGUAUGCAUGUUUAACAUGAGGAUCACCCAUGUCCCGUACUAUAACAGGACCGGGACGUAAUAGA | 168 | 100 | – | – | –
AUAAAUAAGGCGGCCGCCACUAAUAUAUUAAUAUUUUAUAUCCGACAUGAGGAUCACCCAUGUGGUAGGACCGGGCCAAUAAUUA | 26.2 | 25.8 | – | – | –
GGAGCUACGUCGGCCGCCACUAGCGGAUAUUACGUGUACAUGAGGAUCACCCAUGUAAUACGGUUUAGGACCGGGACGUAGCUCC | – | – | 17.3 | 16.5 | –
UGUCAUGGAAACAUGACUGGUUCUACCGGUCGAGGACCGGUACGGCCGCCACUCGAUUGGUGGCACAUGAGGAUCACCCAUGUUA | 28.2 | 30 | – | – | –
AGAGCAUUGACGGCCGCCACUCGUGUCACAUGAGGAUCACCCAUGUGAUGGGUGAUAGCCCGGUUGAGGACCGGGUCAAUGCUCA | 13.7 | 19.2 | – | – | –
GUUUUGGGAUCGGCCGCCACUACAUGAGGAUCACCCAUGUGGACAAAUAGGGUUUUUAAGCUCGGUAGGACCGGGAUUCGAACAU | – | – | 18.1 | 67.5 | –
ACAUUGCGCUCGGCCGCCACUGCCUUAUGAUUAUAAGGAUUAAUGAACAUGAGGAUCACCCAUGUCAGGACCGGGAGCGAACCAU | 13.7 | 13.4 | – | – | –
UACAUGAGGAUCACCCAUGUAUUGCCGGUACGAGGACCGGUACGGCCGCCACUCGGAGCAUGAGGAUCACCCAUGUGCUGCUAUG | 66.2 | 51.8 | – | – | –
AACAUGAGGAUCACCCAUGUUCUCGUGUACCGAGGACCGGUACGGCCGCCACUCGGUUCUCGCGAGGAUGGUCAAAGACUAUCCA | 19.1 | 16 | – | – | –
GCAUCCUAGUCGGCCGCCACUGCAUGUAGGCAGUGCUGCUACAAACAUGAGGAUCACCCAUGUAGCAGGACCGGGACUAGGAUGC | 15 | 13.1 | – | – | –
AAUACCGGAUCGGCCGCCACUGGUUGGCCCUGUGUACAUGAGGAUCACCCAUGUCCAUCCCAAGCCAGGACCGGGAUCUUUGUGU | 16.7 | 10.1 | – | – | –
AUGGUCGACGAUCUGCGAAAAGCAGAUCGACGAGGACCGGUACGGCCGCCACUCGUGUUUAUUUAACAUGAGGAUCACCCAUGUA | 80.2 | 22.3 | – | – | –
UGAUACCAGUCGGCCGCCACUACAUGAGGAUCACCCAUGUAUCCUCAACUGCUAGAUACUAGCAGUAGGACCGGGACUGGUAUCU | – | – | 307 | 1150 | –
CUAAUUAAAUCGGCCGCCACUUACUCAUGAGGUAACAACAUGAGGAUCACCCAUGUUUGAGGAUCAAGGACCGGGAUUUAAUUAG | 28.9 | 18.2 | – | – | –

Sequence | apparent Kd (MS2 coat protein [1]; [3]) [nM] | apparent Kd (MS2 coat protein [1]; [4]) [nM] | apparent Kd (MS2 coat protein [1]; [5]) [nM] | apparent Kd (MS2 coat protein [1]; [6]) [nM] | also measured
CUAUAUAUAGCGGCCGCCACUUACUCAUGAGGUAACAACAUGAGGAUCACCCAUGUUUGAGGAUCAAGGACCGGGCUAUAUAUAG | 28.2 | 16.7 | – | – | –
AGUCACUCGAGGUGAUCUGACGAGUGGCAACGAGGACCGGUACGGCCGCCACUCGAAUAAACAUGAGGAUCACCCAUGUACAAAU | 213 | 196 | – | – | –
AGCCGGAUUACGGCCGCCACUGUAGACGUGACGAAAGUCGCGUCAACAUGAGGAUCACCCAUGUACAGGACCGGGUGGUCAGGCG | 173 | 41.2 | – | – | –
ACAUGUUGGUGGUAUCUACGAAGGCGGAAACGAGGACCGGUACGGCCGCCACUCGGCGACAUGAGGAUCACCCAUGUGGUUAAAA | – | – | 52.6 | 27.5 | –
CGAAUAUAGACGGCCGCCACUCUACAAACAUGAGGAUCACCCAUGUUCACAUAGUGGAAACACAUGAGGACCGGGUCAUAGGCAU | 18.5 | 14 | – | – | –
UUGUGGCGCUCGGCCGCCACUCCGACAUGAGGAUCACCCAUGUUCUACAUGAGGAUCACCCAUGUGAGGACCGGGAGACACUUCC | – | – | 104 | 103 | –
UUCACAUGAUCUGAAUAUACAGAAAAGAAACGAGGACCGGUACGGCCGCCACUCGUGCCGGAAACAUGAGGAUCACCCAUGUGUU | – | – | 24.2 | 22 | –
GUCCAAAGGUCGGCCGCCACUGUAGAGUGUGUUCUUUCACAUGAGGAUCACCCAUGUUGUUAUUAUAGGACCGGGAUUGUAGGAC | – | – | 20.4 | 28.1 | –
CUAUAUUUAUCGGCCGCCACUUACUCAUGAGGUAACAACAUGAGGAUCACCCAUGUUUGAGGAUCAAGGACCGGGAUAAAUAUAG | 27.8 | 16.3 | – | – | –
UCGUUAUGGUCGGCCGCCACUCGCGGAGAGCAUAGCUCAAACAUGAGGAUCACCCAUGUAUCAUGGAGGACCGGGACCAUAACGU | 31.9 | 14 | – | – | –
CUACAUUUGUAGAAACCGGUCAACAAUAAUCGAGGACCGGUACGGCCGCCACUCGAUGUGAAAUACACAUGAGGAUCACCCAUGU | 15.9 | 16.9 | – | – | –
CCUAUGCAGUCGGCCGCCACUGAGUCCUCAAUAAUAAAUUAAUAAACAUGAGGAUCACCCAUGUACAGGACCGGGACUGUAUAGG | – | – | 314 | 373 | –
GUGUUAUGGUCGGCCGCCACUCUGACAUGAGGAUCACCCAUGUUGUACAUGAGGAUCACCCAUGUGAGGACCGGGACACGUGCGA | – | – | 401 | 442 | –
CUAUGUAUAUAUGCGAAAGCUACGUGUUGACGAGGACCGGUACGGCCGCCACUCGACAUGAGGAUCACCCAUGUAAUAUAUAUAG | 200 | 62.7 | – | – | –
AGAUUCGACACGGCCGCCACUCGUGGUGGAUUACCUAGUGUCGAACAUGAGGAUCACCCAUGUACGAGGACCGGGUGUUGAGUCU | – | – | 75 | 200 | –
CUGCCUGCCUCACAUGAGGAUCACCCAUGUCGAGGACCGGUACGGCCGCCACUCGUCGUCGGUAAUACAGGCAUUGAAUAAUAUA | – | – | 10.3 | 37.5 | –
CUACAUUUGUAGAAACCGGUCACCGUUACUCGAGGACCGGUACGGCCGCCACUCGUGUCACGUGAUACAUGAGGAUCACCCAUGU | 37.4 | 31.3 | – | – | –
AGCCACUCGAGUGAUCCUCACGAGUGGCAACGAGGACCGGUACGGCCGCCACUCGAAUAACAUGAGGAUCACCCAUGUUUAUAAU | 93.2 | 96.2 | – | – | –
GUUUAAAGGUCGGCCGCCACUGUAGGAUGUGUUCUUUCACAUGAGGAUCACCCAUGUUGUUAUUAUAGGACCGGGAUUUUAGGAC | – | – | 27.1 | 22.4 | –
ACAUGAGGAUCACCCAUGUUAAACAGGGUGCGAGGACCGGUACGGCCGCCACUCGGACAUUAUUACGAGUGAAUGGUAACGAUGU | – | – | 19.9 | 20 | –
AGAUUCGACACGGCCGCCACUUGUGGUGGAUUAUCCUAUGUCGAACAUGAGGAUCACCCAUGUACAAGGACCGGGUGUUGAGUCU | – | – | 401 | 119 | –
CACGCACGAUCGGCCGCCACUCAUGUAGCUUACAUGAGGAUCACCCAUGUAUUUUCUUUCUUUUAGAGGACCGGGAUCGUGCGUG | 24.9 | 16.5 | – | – | –
AUCGUACCUGAUGAUACCAGCAUGUGAUCGUAACAUGAGGAUCACCCAUGUGAUCAGUGAUGCCCUUGGCAGCAUGAUCGGUACA | – | – | – | – | apparent Kd (MS2 coat protein [2]; [7]): 35.4 nM; apparent Kd (MS2 coat protein [2]; [8]): 14.7 nM
GGGUGCGGGAUAGAUACCAGUGCCUUAAAAUAGGCACAUGAGGAUCACCCAUGUACCGGGCGCCCUUGGCAGCUAGUACCAUCCA | – | – | – | – | apparent Kd (MS2 coat protein [2]; [7]): 127 nM; apparent Kd (MS2 coat protein [2]; [8]): 181 nM
GGUGGGACUUGUGAUACCAGCCCAGUUCUAAUCGAACUGCACAUGAGGAUCACCCAUGUCGGCCCUUGGCAGCAUGAGUAUUUAU | – | – | – | – | apparent Kd (MS2 coat protein [2]; [7]): 322 nM; apparent Kd (MS2 coat protein [2]; [8]): 19.3 nM
ACAUGAGGAUCACCCAUGUGCCGUCUUGAUACCAGACGCGAAGUAGUCCCUUGGCAGCAAAUACGUGAGGGUCGCGCAUGUGUAA | – | – | – | – | apparent Kd (MS2 coat protein [2]; designed as: OFF switch for theophylline, no ligand): 24.1 nM; apparent Kd (MS2 coat protein [2]; ligand present: theophylline, designed as: OFF switch for theophylline): 34.7 nM

Source: the EternaBench riboswitch data
